Results on 58 molecules are retold here after PubChem BioAssay AID463210 (The Scripps Research Institute Molecular Screening Center, 2010).

SMILES strings stand for the structures. Hit rate of the full screen: of about 330,000 compounds, about 300 (0.091%) were called active.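 Rule for the calls: active = percent activation above the screen-wide mean plus 3 SD (cut at about 25% in these data); inactive = the rest.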 The full list was thinned out, with actives kept by preference.

Sequence of Caspase-7 (Homo sapiens) (P55210 whole entry D23A/D198A/D206A): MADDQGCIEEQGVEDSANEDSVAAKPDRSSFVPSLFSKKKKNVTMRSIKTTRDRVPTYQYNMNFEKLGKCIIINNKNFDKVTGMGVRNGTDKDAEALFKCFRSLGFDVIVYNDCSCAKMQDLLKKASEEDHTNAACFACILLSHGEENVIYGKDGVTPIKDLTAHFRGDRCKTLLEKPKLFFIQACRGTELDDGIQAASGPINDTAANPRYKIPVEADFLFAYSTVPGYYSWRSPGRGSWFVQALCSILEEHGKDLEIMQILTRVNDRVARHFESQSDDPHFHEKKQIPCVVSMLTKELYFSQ

The assay concerns the target Caspase-7 (Homo sapiens) (UniProt P55210). In words: activation of procaspase-7 enzyme – biochemical, absorbance, HTS, human, counter-screen for procaspase-3 activator project, primary screen (AID 463210). The conditions noted are these: recombinant procaspase-7, Ac-DEVD-pNA absorbance 405 nm; at 8.5 µM; active compounds read high; D23A/D198A/D206A triple mutant, cannot self-cleave; scale: DMSO 0, 5 µM enzyme 100. The method in brief:
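System: Uncleavable procaspase-7 mutant enzyme; Amount: 2 µM procaspase-7 mutant as dispensed; Schedule: 1 h compound preincubation, 2 h substrate cleavage, 25 °C; Measured by: 405 nm absorbance of p-nitroaniline; Evaluation: percent activation from buffer-corrected 0–120 min absorbance change; Control set: low DMSO alone, high DMSO plus 5 µM PC-7.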
A general note: Counterscreens check selectivity or assay interference.
On to `O=C(NCCc1ccco1)c1ccc(OCc2cn3ccccc3n2)cc1`, for which the activation was 15.8% (inactive). As to `O=S(=O)(Cc1noc(-c2ccc(OC(F)(F)F)cc2)n1)c1ccc(F)cc1`, the activation was 10.7% (inactive). The value for `CCOC(=O)C1(CCOC)CCN(Cc2ccc(C(=O)OC)cc2)CC1` was 1.4% (inactive); that for `Fc1ccc(N2N=C(c3cccs3)CC2c2ccco2)c(F)c1` (stereo not drawn) was 51% (active). Turning to `COc1ccc(S(=O)(=O)NCCOc2ccccc2)cc1F`, the activation was -0.02% (inactive). The value for `COCC1CCCN(C(=O)c2ccc3oc(C(C)C)nc3c2)C1` (stereo not drawn) was -9.62% (inactive); that for `COc1ccc(C(O)(C2CCCCC2)C(CN2CCCC2)c2ccccc2)cc1` (stereo not drawn) was 0.02% (inactive). The same measure for `COc1ccc(NC(=O)CNC(=O)Cn2ccc3ccccc3c2=O)c(OC)c1`: -4.04% (inactive); for `Cc1ccc(S(=O)(=O)N2CCC(C(=O)N[C@@H](C)C(=O)NCc3ccco3)CC2)cc1`: -5.6% (inactive).

For `O=c1cc(CN2CCN(S(=O)(=O)/C=C/c3ccccc3)CC2)c2ccc(O)cc2o1`, the activation is 17.5% (inactive). With `COc1cccc2cc(C(C)N(CCCN3CCOCC3)C(=O)Nc3ccc(Cl)cc3)oc12` (stereo not drawn), the activation is 3.94% (inactive). The value for `C=CCN(C(=O)Nc1ccc2oc(C)nc2c1)c1ccccc1` was -21.8% (inactive). The same measure for `COC(=O)c1ccc(NS(=O)(=O)c2cc3c4c(c2)C(C)C(=O)N4CCC3)cc1` (stereo not drawn): 8.38% (inactive); for `CNS(=O)(=O)c1cccc(C(=O)NC2CCCc3ccccc32)c1` (stereo not drawn): 38.5% (active); for `O=C(Cn1cncn1)N/N=C/c1c2ccccc2cc2ccccc12`: -18.1% (inactive). The same measure for `Cc1ncn2cc(-c3ccc(Cl)cc3Cl)[nH]c(=O)c12`: 10.9% (inactive). Regarding `COc1ccc(CN(C(=O)CSc2nnc(-c3ccc(OC)c(OC)c3)o2)c2ccc(F)cc2)cc1`, the activation is -3.3% (inactive).

With `CCCCS(=O)c1snnc1C` (stereo not drawn), the activation was -3.16% (inactive). On to `CCN(C[C@H]1N[C@@](CC)(C(=O)OC)[C@H]2C(=O)N(C)C(=O)[C@@H]12)C(=O)Nc1ccc(F)cc1`, for which the activation is 3.05% (inactive). The same measure for `COc1ccccc1N=C(C)C1=C(O)COC1=O`: 0.79% (inactive); for `COc1ccc(CNC(=O)COC(=O)CCS(=O)(=O)c2ccc(C)cc2)cc1OC`: 6.34% (inactive).

For `CCN(C(=O)COC(=O)c1ccc(COc2ccc3c(C)cc(=O)oc3c2)cc1)C1CCS(=O)(=O)C1` (stereo not drawn), the activation is 11% (inactive). The same measure for `Cc1ccc(S(=O)(=O)N2CCC3(CC2)OCCO3)c(C)c1`: 7.32% (inactive). The same measure for `O=C(Cc1ccccc1F)NC1CCSc2ccccc21` (stereo not drawn): -1.51% (inactive); for `CCOC(=O)C1(CCOc2ccccc2)CCN(Cc2cc(OC)cc(OC)c2)CC1`: -7.5% (inactive); for `O=C(Nc1cccc2c1CCCC2)c1ccc(F)cc1`: 7.3% (inactive). Regarding `O=C1OCCN1C(=O)[C@H]1[C@H](c2ccc(F)cc2)C(c2ccccc2)=NN1c1ccc(Br)cc1`, the activation was 28.9% (active).

For `COc1ccc(OCc2cc(C(=O)N3CCCC3)no2)c2ccccc12`, the activation was -1.07% (inactive). On to `O=C(O)c1cc(S(=O)(=O)NC2CCCc3ccccc32)ccc1O` (stereo not drawn), for which the activation was -8.22% (inactive). Consider `O=C(COc1cccc2c1CCNC2=O)NC1CCCCC1`, for which the activation was -3.37% (inactive).

For the molecule `COc1ccccc1N=Cc1c(O)c2ccccc2oc1=O`, the activation was 50.8% (active). The same measure for `CCOc1cc(C(=O)Nc2c(C)ccc3nsnc23)cc(OCC)c1OCC`: -0.81% (inactive). For the molecule `CCOC(=O)C1CCN(C(=O)COC(=O)C2CCN(S(=O)(=O)c3ccc4c(c3)OCCO4)CC2)CC1`, the activation is 2.16% (inactive). The same measure for `CCc1nnc(NC(=O)[C@@H](NC(=O)c2cccc(C)c2)C(C)C)s1`: -9.68% (inactive); for `COc1ccc(N2CCN(S(=O)(=O)c3cc4c5c(c3)C(C)C(=O)N5CCC4)CC2)cc1` (stereo not drawn): 4.7% (inactive); for `Cc1ccc2nsnc2c1S(=O)(=O)N1CCCC1C(=O)O` (stereo not drawn): 8.06% (inactive). The value for `CCCCNS(=O)(=O)c1ccc2nc(SCC(=O)Nc3cc(C)cc(C)c3)[nH]c2c1` was 7.82% (inactive); that for `Cc1ccc(CSCCNC(=O)CN(c2ccc(F)cc2)S(C)(=O)=O)cc1` was -2.84% (inactive); that for `NC(=O)C1CCN(Cc2nc3c(Br)cc(Br)cc3c(=O)[nH]2)CC1` was -6.52% (inactive). The same measure for `O=C(CCn1nnc2ccccc2c1=O)N[C@@H](Cc1c[nH]c2ccccc12)C(=O)O`: 9.07% (inactive); for `C=CCN(c1ccccc1C(=O)NCC(=O)OCC)S(=O)(=O)c1ccc(C)cc1`: 4.75% (inactive); for `CSCc1cc(N2CCOCC2)nc(SCc2ccc(Cl)cc2Cl)n1`: -1.6% (inactive). For `COc1ccc(/C=N/Nc2nc3ccccc3c(=O)[nH]2)cc1`, the activation is 28.9% (active). For the molecule `Cn1nc(C(F)(F)F)c(-c2ccc(F)cc2)c1NC(=O)CSCC(=O)O`, the activation is 3.17% (inactive).

As to `COc1ccc(CSc2nc(N3CCOCC3)c3c(c2C#N)CC(C)(C)OC3)cc1`, the activation is -0.56% (inactive).

Take `CC(C(=O)N1CCN(c2ccccc2F)CC1)c1ccc([N+](=O)[O-])cc1` (stereo not drawn): the activation was -5.29% (inactive). Turning to `CC(C)CN1CCNC(=O)C1CC(=O)N(C)CC1CCOCC1` (stereo not drawn), the activation is -1.75% (inactive).

Regarding `CCn1c2ccccc2c2cc(NC(=O)C/C(C)=N/NC(=O)c3ccccc3N)ccc21`, the activation is -4.21% (inactive). The same measure for `CCCS(=O)(=O)N1CCC(C(=O)NCCc2ccc(OC)c(OC)c2)CC1`: 5.54% (inactive); for `CC(NC(=O)COc1ccc(-c2ccccc2)cc1)C1CCCO1` (stereo not drawn): -7.63% (inactive).

Turning to `O=[N+]([O-])c1cc(Cl)cc(/C=N/NC(=S)Nc2cc(S(=O)(=O)N3CCOCC3)ccc2Cl)c1O`, the activation is -6.79% (inactive). The value for `Nc1cccc2c1C(=O)N(Cc1nnc(-c3ccccc3Br)o1)C2=O` was 64.5% (active); that for `CCNS(=O)(=O)c1ccc(NC(=O)c2cncc(Br)c2)cc1` was 3.96% (inactive). Turning to `O=C(COc1ccccc1Cl)N1N=C(c2cccs2)CC1c1ccco1` (stereo not drawn), the activation is -20% (inactive). The value for `CC(=O)N[C@@H](C)C(=O)N1CCC(n2nccc2NC(=O)CCCc2ccccc2)CC1` was 8.17% (inactive); that for `CC1=NN(C(N)=S)C(=O)C1N=Nc1cc(Cl)ccc1Cl` (stereo not drawn) was 42% (active); that for `CC(=O)Nc1ccc(NS(=O)(=O)c2cc(C)sc2C)cc1` was 4.24% (inactive). The value for `Cc1ccc(S(=O)(=O)N(CC(=O)NCCSC2CCCCC2)c2ccccc2F)cc1` was 12.3% (inactive).
